From ChEMBL document CHEMBL1157494, “Reduction in post-prandial hyperglycemic excursion through alpha-glucosidase inhibition by beta-acetamido carbonyl compounds” (Bioorg Med Chem Lett, 2008)
Activity calls are given as the source filed them. No cut-off for these calls is given here.

Legend:
Rattus norvegicus [1] = experiment: Antihyperglycemic activity in Wistar rat assessed as reduction in postprandial blood glucose rise at 100 mg/kg, po by carbohydrate tolerance test; type: functional, organism-based; design: dose 100 mg/kg
How it was run: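 Rats housed at 22 °C under a 12 h light-dark cycle, six per group, then fasted overnight. Basal plasma glucose was measured by glucose oxidase on retro-orbital EDTA blood. Compounds were suspended in normal saline and given orally at 100 mg/kg; controls received saline only. Delta-glycemia was read at 30–120 min, shown as mean SD and compared by ANOVA with Bonferroni.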

[2] = Inhibition of rat intestinal alpha-glucosidase activity
Rattus norvegicus [3] = species: Rattus norvegicus; experiment: Inhibition of rat intestinal alpha-glucosidase activity at 50 ug
How it was run: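 Rat intestinal α-glucosidase assayed in vitro. Compound added as 50 µg from a 5 mg/mL DMSO stock. Percent inhibition run in triplicate and given as mean SD.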

Structure (SMILES)	Activity (Rattus norvegicus [1])	IC50 [2] [µM]	inhibition (Rattus norvegicus [3]) [%]
C[C@H]1O[C@H](O[C@H]2[C@H](O)[C@@H](O)[C@@H](O[C@H]3[C@H](O)[C@@H](O)[C@H](O)O[C@@H]3CO)O[C@@H]2CO)[C@H](O)[C@@H](O)[C@@H]1N[C@H]1C=C(CO)[C@@H](O)[C@H](O)[C@H]1O	Active		
CC(=O)NC(CC(=O)c1ccc(F)cc1)c1ccc(O)cc1 (centres undefined)		72.8	60.1
CC(=O)NC(CC(=O)c1ccccc1)c1ccc([N+](=O)[O-])cc1 (centres undefined)		25.6	72.2
CC(=O)NC(CC(=O)c1ccc(Br)cc1)c1ccc(C)cc1 (centres undefined)	Active	5.53	95.1
CC(=O)NC(CC(=O)c1ccc([N+](=O)[O-])cc1)c1ccc([N+](=O)[O-])cc1 (centres undefined)			52.7
CC(=O)NC(CC(=O)c1ccc(Br)cc1)c1ccc(F)cc1 (centres undefined)			2.7
CC(=O)NC(CC(=O)c1ccc([N+](=O)[O-])cc1)c1ccc(C)cc1 (centres undefined)	Active	9.07	85
CC(=O)NC(CC(=O)c1ccc(F)cc1)c1ccc(F)cc1 (centres undefined)			55.1
